Bioassay records: PubChem BioAssay, NMMLSC
RGS4-Gao reg – modulates binding of RGS4 to human Galphao; 220,000 tested, 0.33% active; Multiplexed bead flow cytometry; actives lie on both sides; binding response (% of control), % at 10 µM; in the data active = binding response below about 49% or above about 150%; inactive = in between;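 note: fluorescent Galphao activated with aluminum fluoride binding bead-coupled RGS4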
Target sequence (P09471 whole entry, looked up): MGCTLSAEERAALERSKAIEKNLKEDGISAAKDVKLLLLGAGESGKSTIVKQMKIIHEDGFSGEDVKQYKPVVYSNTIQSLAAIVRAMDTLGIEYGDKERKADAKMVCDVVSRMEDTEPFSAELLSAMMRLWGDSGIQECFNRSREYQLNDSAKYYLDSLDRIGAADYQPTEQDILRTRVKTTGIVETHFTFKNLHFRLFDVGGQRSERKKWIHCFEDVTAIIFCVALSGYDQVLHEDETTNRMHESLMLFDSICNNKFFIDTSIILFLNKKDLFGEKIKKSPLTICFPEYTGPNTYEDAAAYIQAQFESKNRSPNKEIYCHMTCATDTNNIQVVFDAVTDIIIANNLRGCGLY
ABCG2 inh – inhibitors of human ABCG2 transporter, ABCB1 counter-screen; Q9UNQ0; IgMXP3 cells, JC-1 efflux, flow cytometry; inhibition, % at 6.6 µM; 190,000 tested, 0.1% active; AID 1325;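 active = inhibition above 80%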;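 note: 0% = DMSO and 100% = nicardipine control wells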
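Measure – % inhibition of efflux relative to nicardipine and DMSO · Test system – ABCG2 IgMXP3 and barcoded ABCB1 CCRF-Adr cell mix · Control set – nicardipine as high control, DMSO as low control · Compound – one concentration, 6.6 µM final · Signal – flow cytometry of retained JC-1 fluorescence · Timing – 10 min exposure at 25 °C with rotation, no wash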
RGS7-Gao reg – human RGS7-Galphao interaction regulation; 220,000 tested, 0.35% active; AID 1439; Multiplexed bead flow cytometry, RGS7-Galphao binding; actives lie on both sides; P09471; binding response (% of control), % at 10 µM; in the data active = binding response below about 49% or above about 150%; inconclusive = no clear call, values can overlap the other calls; inactive = in between;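 note: fluorescent Galphao held in activated GDP-AlF4 state binding bead-coupled RGS7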
RGS16-Gao – modulates binding between human RGS16 and Galphao; AID 1441; O15492+P09471; 220,000 tested, 0.38% active; binding response (% of control), % at 10 µM; bead-based flow cytometry RGS16-Galphao binding, fluorescence; actives lie on both sides;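 note: Galphao activated by GDP with aluminum fluoride before binding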
Target sequence (O15492 whole entry, looked up): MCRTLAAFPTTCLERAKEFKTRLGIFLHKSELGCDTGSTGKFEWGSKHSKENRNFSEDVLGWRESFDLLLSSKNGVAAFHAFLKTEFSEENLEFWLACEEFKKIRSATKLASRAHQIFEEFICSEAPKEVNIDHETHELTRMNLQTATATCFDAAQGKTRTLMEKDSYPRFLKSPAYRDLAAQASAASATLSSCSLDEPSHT
Target sequence (P09471 whole entry, looked up): as the sequence (P09471 whole entry, looked up) above
ABCB1 block – inhibitors of human ABCB1 transporter, ABCG2 counter-screen; CCRF-Adr cells, JC-1 efflux, flow cytometry; AID 1326; inhibition, % at 6.6 µM; P08183; 190,000 tested, 0.067% active; in the data active = inhibition above about 40%;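 note: 0% = vehicle and 100% = reference inhibitor; higher value means more JC-1 retained so stronger ABCB1 efflux block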
RGS8-Gao – human RGS8-Galphao interaction regulation. response (percent of control binding), % at 10 µM. multiplexed bead flow cytometry, RGS8-Galphao binding; actives lie on both sides. 220,000 tested, 0.34% active. AID 1423; in the data active = response below about 60% or above about 140%; inactive = in between;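 note: Galphao activated as the GDP aluminium fluoride complex binding bead-coupled RGS8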
RGS-Gao – regulators of human RGS4-Galphao interaction | AID 1504 | 1,600 tested, 99% active | shares compounds with RGS16-Gao | RGS4–Galpha-o binding response, % at 10 µM | multiplexed bead flow cytometry, RGS–Galpha-o binding;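 note: fluorescently labeled Galpha-o bound to GDP with aluminium fluoride binding biotinylated RGS beads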
Biotin-avidin – counter-screen: compounds disrupting biotin binding to avidin beads; shares compounds with RGS16-Gao; streptavidin beads, fluorescein-biotin binding, flow cytometry; inhibition, % at 10 µM; 1,700 tested, under 10 active; AID 1783;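 active = inhibition above 50%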;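 note: median green fluorescence of gated singlet beads compared with DMSO control wells; 0% = DMSO wells and 100% = complete loss of bead fluorescence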
RGS8-Gao confirm – confirmation of regulators of human RGS8-Galphao interaction; bead-based flow cytometry RGS8-Galphao binding, fluorescence; actives lie on both sides; shares compounds with RGS16-Gao; AID 1836; 1,700 tested, 3% active; binding response (% of control), % at 10 µM; in the data active = binding response below about 72% or above about 130%; inactive = in between;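 note: Galphao activated as GDP AlF4 complex before binding bead RGS8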
RGS7-Gao confirm – confirmation of regulators of human RGS7-Galphao interaction | shares compounds with RGS16-Gao | response (percent of control binding), % at 10 µM | AID 1837 | bead-based flow cytometry RGS7-Galphao binding; actives lie on both sides | 1,700 tested, 7.8% active; in the data active = response below about 75% or above about 130%; inactive = in between;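 note: fluorescent Galphao activated with GDP and aluminum fluoride binding bead-coupled RGS7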
RGS16-Gao conf – RGS16-Galphao interaction regulation, single point confirmation. shares compounds with RGS16-Gao. bead-based flow cytometry, RGS16-Galphao binding; actives lie on both sides. response (% of control binding), % at 10 µM. 1,700 tested, 4% active. AID 1838; in the data active = response below about 74% or above about 130%; inactive = in between;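 note: Galphao activated as the GDP aluminium fluoride complex binding bead-coupled RGS16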
RGS4-Gao confirm – confirmation of regulators of human RGS4-Galphao interaction. RGS4-Galphao binding, multiplexed bead flow cytometry; actives lie on both sides. shares compounds with RGS16-Gao. binding response (% of control), % at 10 µM. 1,700 tested, 4% active; in the data active = binding response below about 74% or above about 130%; inactive = in between
RGS19-Gao single – RGS19-Galphao interaction regulation, single point confirmation; shares compounds with RGS16-Gao; bead-based flow cytometry RGS19-Galphao binding; actives lie on both sides; response (percent of control binding), % at 10 µM; 1,700 tested, 5% active; in the data active = response below about 50% or above about 160%; inactive = in between;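 note: 100% = no compound control and 0% = blank background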
The depositor's hits bear a star; [ ] = dose if it differs, or a comment. Only some compounds are listed: those with a hit (about 0.83% of all), similar ones and a draw of the others. Unless noted, the rule behind the calls is not given here.

Screening COc1ccc(OC(=O)Nc2ccc([N+](=O)[O-])cc2OC)cc1 returned RGS4-Gao reg 39*, RGS7-Gao reg inconclusive, RGS16-Gao 34, RGS8-Gao 48*, Biotin-avidin 0, RGS8-Gao confirm 104, RGS7-Gao confirm 106, RGS16-Gao conf 106, RGS4-Gao confirm 107 and RGS19-Gao single 108.
Cc1nnc(NC(=O)CSc2nnc(Cc3ccccc3)n2Cc2ccccc2)s1 was read as RGS4-Gao reg 107, ABCG2 inh 6, RGS7-Gao reg 98, ABCB1 block 0, RGS8-Gao 109, Biotin-avidin 1, RGS8-Gao confirm 99, RGS7-Gao confirm 45*, RGS16-Gao conf 79, RGS4-Gao confirm 59* and RGS19-Gao single 46*.
`Nc1ccc(C(O)(C(F)(F)F)C(F)(F)F)cc1` gave RGS4-Gao reg 96, ABCG2 inh 0, RGS7-Gao reg 91, RGS16-Gao 90, ABCB1 block 0 and RGS8-Gao 95.
Cc1nn(-c2ccccc2)c(C)c1/C=N\N1CCN(c2ccc(Cl)cc2)CC1 was read as ABCG2 inh 4, ABCB1 block 1, Biotin-avidin 0, RGS8-Gao confirm 99, RGS7-Gao confirm 101, RGS16-Gao conf 102, RGS4-Gao confirm 102 and RGS19-Gao single 91.
Screening CC(C)CCNC(=O)c1ccc2c(c1)N(Cc1ccccc1)C(=O)CS2=O (stereo not given) returned RGS4-Gao reg 100, ABCG2 inh 1, RGS7-Gao reg 99, RGS16-Gao 101, ABCB1 block 0 and RGS8-Gao 102.
C=CCc1cccc(/C=N/NC(=O)C(C)Nc2ccc(C)cc2)c1O (stereo not given) was read as RGS4-Gao reg 104, ABCG2 inh 41, RGS7-Gao reg 110, RGS16-Gao 134, ABCB1 block 3 and RGS8-Gao 112.
COc1ccc(/C=C(/CC(=O)Nc2ccccc2)c2nc3ccccc3s2)cc1 was read as RGS4-Gao reg 76, ABCG2 inh -7, RGS7-Gao reg 74, RGS16-Gao 18*, ABCB1 block -1, RGS8-Gao 70, RGS-Gao 76*, Biotin-avidin 0, RGS8-Gao confirm 99, RGS7-Gao confirm 84, RGS16-Gao conf 94, RGS4-Gao confirm 89 and RGS19-Gao single 109.
`COc1ccc(/C=N/NC(=O)c2[nH]ncc2Br)c(OC)c1` gave RGS4-Gao reg 96, ABCG2 inh 0, RGS7-Gao reg 95, RGS16-Gao 98, ABCB1 block 0 and RGS8-Gao 98.
Screening CNC(=O)COC(=O)c1cc2c(C)nn(-c3ccc(F)cc3)c2s1 returned RGS4-Gao reg 110, ABCG2 inh 11, RGS7-Gao reg 101, RGS16-Gao 112, ABCB1 block 1 and RGS8-Gao 104.
Screening Cc1cc(NC(=O)CCCOc2ccc(Cl)cc2Cl)no1 returned RGS4-Gao reg 142, ABCG2 inh 1, RGS7-Gao reg 131, RGS16-Gao inactive, ABCB1 block 0, RGS8-Gao 167*[activator] and RGS-Gao 142*.
CCN1CCCC1CNC(=O)C(=O)Nc1ccccc1OC (stereo not given) was read as RGS4-Gao reg 101, ABCG2 inh 16, RGS7-Gao reg 153*[activator], RGS16-Gao 108, ABCB1 block 0, RGS8-Gao 104 and RGS-Gao 101*.
Cc1sc2nc(COC(=O)c3cccc(S(=O)(=O)N(C)c4ccccc4)c3)[nH]c(=O)c2c1C was read as RGS4-Gao reg 102, ABCG2 inh 3, RGS7-Gao reg 90, RGS16-Gao 100, ABCB1 block 2 and RGS8-Gao 102.
For COc1ccc(S(=O)(=O)Nc2cc(Sc3ncn[nH]3)c(O)c3ccccc23)cc1 the results were RGS4-Gao reg 72, ABCG2 inh -1, RGS7-Gao reg 77, RGS16-Gao 11*, ABCB1 block 0, RGS8-Gao 61 and RGS-Gao 72*.
CCOC(=O)c1ccc(NC(=O)C2(c3ccccc3)CCCC2)cc1 was read as RGS4-Gao reg 131, ABCG2 inh 2, RGS7-Gao reg 123, RGS16-Gao 321, ABCB1 block 1, RGS8-Gao 144*[activator] and RGS-Gao 131*.
`O=C(CC1C(=O)NCCN1Cc1cccc(Oc2ccccc2)c1)NCCc1ccncc1` (stereo not given) gave RGS4-Gao reg 99, ABCG2 inh 2, RGS7-Gao reg 102, RGS16-Gao 100, ABCB1 block 0 and RGS8-Gao 101.
Screening O=c1cc(CSc2nnc(COc3ccccc3)n2-c2ccccc2)c2ccccc2[nH]1 returned RGS4-Gao reg -76*, ABCG2 inh -1, RGS7-Gao reg -15*, RGS16-Gao 28, ABCB1 block 0, RGS8-Gao 104, Biotin-avidin -2, RGS8-Gao confirm 100, RGS7-Gao confirm 91, RGS16-Gao conf 99, RGS4-Gao confirm 96 and RGS19-Gao single 91.
`CN(c1ccccc1)S(=O)(=O)c1cccc(NC(=O)CN2CCCc3ccccc32)c1` gave RGS4-Gao reg 141, RGS7-Gao reg inconclusive, RGS16-Gao 178*[activator], RGS8-Gao 118, RGS-Gao 141*, Biotin-avidin 1, RGS8-Gao confirm 102, RGS7-Gao confirm 131*[activator], RGS16-Gao conf 112, RGS4-Gao confirm 113 and RGS19-Gao single 134.
